{
  "source": "paper PMC3539145",
  "about": "(Scientific Reports, 2013)",
  "key": {"[1]": {"molecular_target": "human thymidylate synthase (h-TS) (Homo sapiens, UniProt P04818)", "sequence (P04818 whole entry)": "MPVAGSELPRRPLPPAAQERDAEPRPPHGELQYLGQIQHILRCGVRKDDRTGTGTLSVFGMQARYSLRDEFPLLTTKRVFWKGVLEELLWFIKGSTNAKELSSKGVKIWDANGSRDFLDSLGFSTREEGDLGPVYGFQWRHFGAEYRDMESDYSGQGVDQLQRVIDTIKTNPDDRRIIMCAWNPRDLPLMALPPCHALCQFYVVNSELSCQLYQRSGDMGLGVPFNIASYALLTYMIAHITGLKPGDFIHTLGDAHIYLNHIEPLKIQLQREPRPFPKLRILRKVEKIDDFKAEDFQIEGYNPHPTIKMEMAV", "test": "Human thymidylate synthase activity", "assay_type": "biochemical"}, "AC [2]": {"molecular_target": "T1, AC (Mus musculus, UniProt Q9WV54)", "T1 sequence (Q9WV54 19-394)": "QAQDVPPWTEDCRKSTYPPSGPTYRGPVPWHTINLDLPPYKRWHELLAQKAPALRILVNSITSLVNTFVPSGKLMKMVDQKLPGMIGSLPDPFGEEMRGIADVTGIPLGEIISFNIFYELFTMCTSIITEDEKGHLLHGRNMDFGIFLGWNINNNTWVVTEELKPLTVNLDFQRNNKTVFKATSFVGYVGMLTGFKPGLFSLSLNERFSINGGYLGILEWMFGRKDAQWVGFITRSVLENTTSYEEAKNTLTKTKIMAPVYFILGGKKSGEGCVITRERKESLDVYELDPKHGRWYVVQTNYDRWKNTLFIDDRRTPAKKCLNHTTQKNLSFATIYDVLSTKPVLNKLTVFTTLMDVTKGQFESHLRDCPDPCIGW", "test": "AC activity measured ex vivo in mouse tissues after i.p. injection", "parameters": "species or system mice", "conditions": "for AC activity in mouse lungs and brain cortex: 10 or 30 mg-kg^−1 i.p., ex vivo 2 h after injection", "in_short": "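Male Swiss Webster mice (20–35 g) received test compound at 10 or 30 mg-kg−1 i.p. (1 ml-kg−1) in 15% polyethylene glycol/15% Tween-80/70% saline. Mice were killed by cervical dislocation 2 h after dosing. Lungs and brain cortex were frozen in liquid nitrogen and stored at −80°C. AC activity was measured ex vivo. Data are mean ± s.e.m., n = 6.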"}, "SW403 cells [3]": {"test_system": "SW403 cells", "test": "SW403 cell viability", "assay_type": "cell-based, human", "conditions": "for interaction with taxol on SW403 cell viability / interaction with 5-FU on SW403 cell viability: isobolographic analyses; for interaction with 5-FU on SW403 cell viability: 5-FU 0.3 µM; for change in SW403 cell viability: single treatment, 3 μM, 3 h", "in_short": "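SW403 cells (2×10^5) are seeded the day before and treated in serum-free DMEM with test compound (0.1–100 µM) plus a partner drug (for 5-FU, 0.3 µM). Additions are repeated every 24 h over 72 h. Viability is read by Trypan blue exclusion on a hemocytometer. Interaction is assessed isobolographically, comparing experimental EC50 with the theoretical EC50 from the isobole equation.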"}, "SW403 cells [4]": {"test_system": "SW403 cells", "test": "Ceramide levels in SW403 cells", "assay_type": "cell-based, human", "conditions": "3 μM, 3 h", "in_short": "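SW403 human colon adenocarcinoma cells are grown in DMEM with 10% FBS at 37°C and 5% CO2. They are treated with test compound at 3 µM, or with vehicle (0.1% DMSO in DMEM), for 3 h. Ceramide species, including d18:1/14:0, 16:0 and 18:0, are identified and quantified by LC/MS. Values are compared with vehicle by one-way ANOVA with Tukey's test.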"}, "HEK 293 cells": {"test_system": "HEK 293 cells", "test": "Cell viability of native HEK 293 cells", "assay_type": "cell-based, human", "in_short": "(§1)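 Native HEK 293 cells and HEK 293 cells transfected with V5/His-tagged rat AC (pEF6 vector) and selected with G418 (0.3 mg/mL) are exposed to graded test-compound concentrations added in DMSO (final 0.1%). Cells are harvested, spun at 800xg for 10 min and resuspended in PBS. They are mixed 1:1 with 0.4% Trypan blue for 1 min, and viable cells are counted on a hemocytometer. Mean ± s.e.m., n = 4.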"}, "AC [5]": {"molecular_target": "T2, AC (Homo sapiens, UniProt Q13510)", "T2 sequence (Q13510 22-395)": "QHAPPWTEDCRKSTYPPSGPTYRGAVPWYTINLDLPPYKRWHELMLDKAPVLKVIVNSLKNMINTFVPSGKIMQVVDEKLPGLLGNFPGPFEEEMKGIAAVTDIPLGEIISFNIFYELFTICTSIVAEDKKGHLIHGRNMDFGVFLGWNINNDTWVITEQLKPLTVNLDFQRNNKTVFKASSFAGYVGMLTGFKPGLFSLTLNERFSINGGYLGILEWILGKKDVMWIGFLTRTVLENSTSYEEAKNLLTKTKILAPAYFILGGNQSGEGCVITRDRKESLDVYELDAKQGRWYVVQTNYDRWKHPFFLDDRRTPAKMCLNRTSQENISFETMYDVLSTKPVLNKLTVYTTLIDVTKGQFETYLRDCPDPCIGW", "test": "AC activity in lysates of treated intact SW403 cells", "assay_type": "cell-based", "in_short": "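Intact cells were exposed to test compound at 0.3–10 µM, with AC activity read 3 h later in cell lysates. A time course used 3 µM over various intervals. Vehicle was 0.1% DMSO in DMEM. SW403 cells were grown in DMEM with 10% FBS at 37°C, 5% CO2. Data are mean ± s.e.m., n = 3–6, each assay in duplicate.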"}, "AC [6]": {"molecular_target": "T2, AC", "test": "AC activity in lysates of treated intact LNCaP cells", "assay_type": "cell-based", "conditions": "0.3–10 µM for 3 h; 3 µM for various time intervals"}, "[7]": {"test_system": "AC-overexpressing HEK 293 cells", "test": "Cell viability of AC-overexpressing HEK 293 cells", "assay_type": "cell-based, human", "in_short": "as §1"}, "[8]": {"test_system": "mouse tissues (lungs and cerebral cortex)", "test": "Ceramide levels in mouse tissues after i.p. injection", "assay_type": "in vivo", "conditions": "mice, 10 or 30 mg-kg^−1 i.p., lungs and brain cortex, 2 h", "in_short": "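Male Swiss Webster mice (20–35 g) receive test compound i.p. (10 or 30 mg-kg−1; 1 ml-kg−1) in 15% PEG, 15% Tween-80 and 70% saline, or vehicle alone. They are killed by cervical dislocation 2 h later. Lungs and cerebral cortex are snap-frozen in liquid nitrogen, stored at −80°C, and ceramide is measured by LC/MS. Mean ± s.e.m., n = 6.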"}, "AC [9]": {"test_system": "AC", "conditions": "read-out: AC IC50; in vitro, in keratinocytes; cited from earlier work"}, "[10]": {"conditions": "Homo sapiens, HEK293, 24 h, read-out: EC50 (cell death / cell viability)"}},
  "data": [
    {"smiles": "CCCCCCNC(=O)n1ccc(=O)[nH]c1=O", "note": "[ARN080, N-hexyl-2,4-dioxo-pyrimidine-1-carboxamide]", "values": [
      {"measurement": "IC50", "setting": "[1]", "value": "196 ± 27", "unit": "µM"},
      {"measurement": "AC activity in mouse lungs and brain cortex", "setting": "AC [2]; mice", "value": "substantially reduced"},
      {"measurement": "ED50", "setting": "AC [2]; mouse, ip, 2 h, read-out: median inhibitory dose, ID50 (AC activity in vivo)", "value": "~10", "unit": "mg/kg"},
      {"measurement": "interaction with taxol on SW403 cell viability", "setting": "SW403 cells [3]", "value": "Super-additive effects"},
      {"measurement": "interaction with 5-FU on SW403 cell viability", "setting": "SW403 cells [3]", "value": "acted synergistically"},
      {"measurement": "change in SW403 cell viability", "setting": "SW403 cells [3]", "value": "did not result in any statistically detectable change"},
      {"measurement": "ceramide levels in SW403 cells", "setting": "SW403 cells [4]", "value": "increased ceramide levels"}
    ]},
    {"smiles": "CCCCCCNC(=O)n1cc(C)c(=O)[nH]c1=O", "note": "[ARN081, N-hexyl-5-methyl-2,4-dioxo-pyrimidine-1-carboxamide]", "values": [
      {"measurement": "IC50", "setting": "[1]", "value": "762 ± 123", "unit": "µM"}
    ]},
    {"smiles": "CCCCCCNC(=O)n1cc(Cl)c(=O)[nH]c1=O", "note": "[ARN082, 5-chloro-N-hexyl-2,4-dioxo-pyrimidine-1-carboxamide]", "values": [
      {"measurement": "IC50", "setting": "[1]", "value": "496 ± 82", "unit": "µM"}
    ]},
    {"smiles": "CCCCCCNC(=O)n1cc(C(F)(F)F)c(=O)[nH]c1=O", "note": "[ARN398, 5-trifluoromethyl-N-hexyl-2,4-dioxo-pyrimidine-1-carboxamide]", "values": [
      {"measurement": "IC50", "setting": "[1]", "value": "1340 ± 268", "unit": "µM"},
      {"measurement": "interaction with taxol on SW403 cell viability", "setting": "SW403 cells [3]", "value": "Super-additive effects"},
      {"measurement": "interaction with 5-FU on SW403 cell viability", "setting": "SW403 cells [3]", "value": "acted synergistically"},
      {"measurement": "change in SW403 cell viability", "setting": "SW403 cells [3]", "value": "did not result in any statistically detectable change"},
      {"measurement": "ceramide levels in SW403 cells", "setting": "SW403 cells [4]", "value": "increased ceramide levels"}
    ]},
    {"smiles": "CCCCCCNC(=O)n1cc(F)c(=O)[nH]c1=O", "note": "[Carmofur, 1-hexylcarbamoyl-5-fluorouracil]", "values": [
      {"measurement": "IC50", "setting": "[1]", "value": "1210 ± 190", "unit": "µM"},
      {"measurement": "EC50", "setting": "HEK 293 cells; [10]", "value": 1.4, "unit": "µM"},
      {"measurement": "AC activity in SW403 cells", "setting": "AC [5]; 0.3–10 µM for 3 h, 3 µM for various time intervals", "value": "concentration- and time-dependent reduction"},
      {"measurement": "AC activity in LNCaP cells", "setting": "AC [6]", "value": "inhibits AC"},
      {"measurement": "AC activity in mouse lungs and brain cortex", "setting": "AC [2]; mice", "value": "dose-dependent inhibition"},
      {"measurement": "EC50 in AC-overexpressing cells relative to native cells", "setting": "[7]; HEK 293-AC vs native HEK 293, 24 h", "value": 50, "unit": "fold"},
      {"measurement": "EC50", "setting": "[7]; [10]", "value": 66, "unit": "µM"},
      {"measurement": "tissue ceramide content", "setting": "[8]", "value": "increases in tissue ceramide content"}
    ]},
    {"smiles": "O=c1[nH]cc(F)c(=O)[nH]1", "note": "[Compound 5-FU, 5-fluorouracil, reference compound]", "values": [
      {"measurement": "AC activity in SW403 cells", "setting": "AC [5]; 3 μM, 3 h", "value": "did not cause any detectable changes"},
      {"measurement": "AC activity in mouse tissue", "setting": "AC [2]; mice, 30 mg-kg^−1 i.p., 2 h, lungs (Figure 3A)", "value": "no statistically detectable effect"},
      {"measurement": "ceramide levels in SW403 cells", "setting": "SW403 cells [4]", "value": "did not cause any detectable changes"}
    ]},
    {"smiles": "CCCCCCCCCCCCCC(=O)N[C@H](CO)[C@H](O)c1ccc([N+](=O)[O-])cc1", "note": "[Compound B13, (1R, 2R)-2-(N-tetradecanoylamino)-1-(4-nitrophenyl)-1,3-propanediol]", "values": [
      {"measurement": "IC50", "setting": "AC [9]", "value": "~10", "unit": "µM"}
    ]},
    {"smiles": "CCCC[C@@H](C)[C@@H](OC(=O)C[C@@H](CC(=O)O)C(=O)O)[C@H](C[C@@H](C)C[C@H](O)CCCC[C@@H](O)C[C@H](O)[C@H](C)N)OC(=O)C[C@@H](CC(=O)O)C(=O)O", "note": "[FB1, fumonisin B1]", "values": [
      {"measurement": "effect of FB1 on carmofur induced cell death", "setting": "HEK 293 cells; HEK 293 cells, combination of carmofur plus FB1, Trypan blue", "value": "does not decrease carmofur induced cell death"}
    ]}
  ]
}
